A selection: hits, their analogues and other compounds. The true share with any hit is near 2.3%.
CD11b adhes inh = inhibitors of human CD11b/CD18 binding to fibrinogen; P05107+P11215; actives 0.54% (n = 93,000); inhibition, % at 10 µM; AID 1497; K562 CD11b/CD18 adhesion to fibrinogen, ATPlite luminescence; Mn2+ added to activate the integrin;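 active = primary inhibition of 50% or more at 10 µM, then 40% or more on retest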
Target sequence (P05107 whole entry, looked up, other chains not shown): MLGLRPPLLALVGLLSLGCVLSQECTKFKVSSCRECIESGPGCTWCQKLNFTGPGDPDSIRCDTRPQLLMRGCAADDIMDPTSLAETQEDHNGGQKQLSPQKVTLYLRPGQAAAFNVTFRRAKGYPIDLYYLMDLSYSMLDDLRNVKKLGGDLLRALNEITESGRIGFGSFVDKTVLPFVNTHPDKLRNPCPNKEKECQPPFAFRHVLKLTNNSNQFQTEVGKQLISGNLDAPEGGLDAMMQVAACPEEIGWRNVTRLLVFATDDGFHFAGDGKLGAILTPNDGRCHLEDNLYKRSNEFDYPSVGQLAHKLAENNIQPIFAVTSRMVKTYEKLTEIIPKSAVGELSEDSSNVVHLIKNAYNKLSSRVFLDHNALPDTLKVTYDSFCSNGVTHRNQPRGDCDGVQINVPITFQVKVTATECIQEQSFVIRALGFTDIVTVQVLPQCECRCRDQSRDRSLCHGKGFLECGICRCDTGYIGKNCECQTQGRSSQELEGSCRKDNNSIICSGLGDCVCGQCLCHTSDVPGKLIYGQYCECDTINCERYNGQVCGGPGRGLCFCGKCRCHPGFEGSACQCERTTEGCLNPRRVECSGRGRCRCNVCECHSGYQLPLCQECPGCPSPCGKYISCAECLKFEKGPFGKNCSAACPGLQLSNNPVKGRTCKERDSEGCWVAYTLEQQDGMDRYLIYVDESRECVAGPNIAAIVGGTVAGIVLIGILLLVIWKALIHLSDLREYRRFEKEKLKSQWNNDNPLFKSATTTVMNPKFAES
tolC growth inh = blocks growth of E. coli BW25113 tolC mutant; OD615; actives 2.2% (n = 65,000); AID 573; growth inhibition, % at 10 µM (by protocol);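 active = growth inhibition at or above a cutoff equal to the mean over every tested compound plus 3 SD, cut at about 60% in these data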;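 note: growth measured after 20 h incubation at 37 °C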
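test system = E. coli BW25113 ΔtolC::kan bacteria | medium = LB with kanamycin 50 µg/mL | signal = OD at 615 nm | schedule = 37 °C, 20 h exposure | evaluation = % inhibition of E. coli growth | compound dosing = one dose of 10 µM final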
Ecoli WT expand = blocks growth of wild type E. coli BW25113; OD600 absorbance; growth inhibition, % at 100 µM; actives 0.15% (n = 98,000);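 active = growth inhibition above about 50% at one test dose, limit read from the data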;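 note: growth measured after 20 h incubation at 37 °C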
PTK2B oligo ant = Pyk2 (human) oligomerization antagonism; Q14289; Q293 cells, Pyk2 FERM NanoBiT luminescence; stronger effect = lower value; z-score (the deposit names both 25 µM and 10 µM); actives 0.83% (n = 99,000);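 active = Z-score of -3 or lower, scaled per plate to the spread of control and sample wells; inactive = z-score above -3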;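 note: negative z-score means lost luminescence so less FERM oligomerization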
Mac1 fbg enh = CD11b/CD18-fibrinogen binding enhancement; P05107+P11215; K562 CD11b/CD18 adhesion to fibrinogen, ATPlite luminescence; activation, % at 10 µM; actives 0.07% (n = 93,000);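 active = 10 µM primary screen giving 50% or more activity, confirmed by 40% or more on retest at that dose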
Each line names hits and unclear results; the compound was inactive in the other large screens.

CCOC(=O)c1cn(CC)c2cc(N3CCCCC3)c(F)cc2c1=O	tolC growth inh 100.0 (no result: CD11b adhes inh, Ecoli WT expand, Mac1 fbg enh)
CCc1ccc(NC(=O)N(C2CCC(C)CC2)C2CCN(C(C)=O)CC2)cc1 (stereo unspecified)	none
CC(C)(C)NC(=O)C1Cc2ccccc2CN1C(=O)Nc1cccc(Cl)c1 (stereo unspecified)	none (no result: tolC growth inh)
Cc1onc(-c2ccccc2)c1C(=O)NC(C)C1CCCO1 (stereo unspecified)	none
CCCn1c(C)nc2c(c1=O)c1nc3ccccc3nc1n2CCC1=CCCCC1	Mac1 fbg enh 62.5
Cc1ccc(-c2nn3c(C)nnc3c3ccccc23)cc1S(=O)(=O)N(C)CCO	none (no result: tolC growth inh)
COCCSc1ccccc1C(=O)N1CCN(Cc2ccc3c(c2)OCO3)CC1	none
Cc1cc(=O)[nH]c(-n2nc(C)cc2C)n1	tolC growth inh 75, Ecoli WT expand 57
COc1ccc(CCNc2nc(-c3sc(C)nc3C)cs2)cc1OC	CD11b adhes inh 60 (no result: tolC growth inh)
Cc1ccc(CNC(=O)C(C)OC(=O)c2cccs2)cc1 (stereo unspecified)	none (no result: tolC growth inh)
O=C(CSc1ncc(-c2ccc(F)cc2)[nH]1)N1CCCCC1	none
O=C(CSc1nnc(Cc2cccs2)n1Cc1ccco1)Nc1cccc(Cl)c1	none (no result: CD11b adhes inh, Mac1 fbg enh)
COc1cc(OC)c(OC)cc1/C=N/N(C)c1ccccc1	none (no result: tolC growth inh)
Cc1ccc(/C(O)=C2\C(=O)C(=O)N(CCCN(C)C)C2c2ccccn2)cc1 (stereo unspecified)	none (no result: CD11b adhes inh, Ecoli WT expand, PTK2B oligo ant, Mac1 fbg enh)
CCCN1CCCc2cc(CN(CCCN3CCOCC3)C(=O)Nc3ccc(OCC)cc3)ccc21	CD11b adhes inh 65 (no result: tolC growth inh)
COc1ccc(C(=O)Nc2ccc(S(=O)(=O)N3CCCCC3C)cc2)c(OC)c1OC (stereo unspecified)	tolC growth inh 66
N#Cc1c(SCC(=O)O)nc(N2CCCCC2)c2c1CCCC2	none
COc1ccc(C2CC(c3ccc(Cl)cc3)Nc3nc(NC(=O)c4ccco4)nn32)cc1 (stereo unspecified)	none (no result: CD11b adhes inh, Ecoli WT expand, Mac1 fbg enh)
COc1ccc(C2CC(c3ccccc3)Nc3nc(NC(=O)c4cccs4)nn32)cc1 (stereo unspecified)	PTK2B oligo ant -3.5
CCOc1ccc(NC(=O)COC(=O)C23CC4CC(CC(C4)C2)C3)c([N+](=O)[O-])c1	none (no result: tolC growth inh, Ecoli WT expand, PTK2B oligo ant)
CC(=O)C1=C(O)C=C(c2ccco2)CC1c1ccco1 (stereo unspecified)	none (no result: CD11b adhes inh, Mac1 fbg enh)
CCOc1ccc(CCNC(=O)CCCN2C(=O)c3ccccc3C2=O)cc1OCC	none (no result: CD11b adhes inh, tolC growth inh, Mac1 fbg enh)
COc1ccc(CC(=O)N2CC(C)CC(C)C2)cc1 (stereo unspecified)	none (no result: tolC growth inh)
CC1(c2cccs2)CC(c2cccs2)=C(C#N)C(=O)N1 (stereo unspecified)	none
Cc1ccc(-c2nn(-c3ccccc3)cc2CSC(=N)N)cc1	Ecoli WT expand 98 (no result: CD11b adhes inh, tolC growth inh, Mac1 fbg enh)
CC1CN(S(=O)(=O)c2ccc(NC(=O)c3ccco3)cc2)CC(C)O1 (stereo unspecified)	none
Cc1cccc(C(=O)c2cnc3ccccc3c2-c2ccccc2)c1	CD11b adhes inh 59 (no result: tolC growth inh)
COC(=O)c1sc(NC(=O)C2CCCCC2C(=O)O)c(C(=O)OC)c1C (stereo unspecified)	none
CCOC(=O)N1CCN(C(=O)c2cn(CC)c3cc(N4CCN(C)CC4)c(F)cc3c2=O)CC1	Ecoli WT expand 100.0 (no result: CD11b adhes inh, PTK2B oligo ant, Mac1 fbg enh)
CSC1=NC2C(N1)N(C)C(=O)N2C (stereo unspecified)	none (no result: tolC growth inh)
O=C(Nc1nc2nc(-c3ccccc3)cc(-c3ccccc3)n2n1)c1ccco1	PTK2B oligo ant -3.5
COc1cccc(-n2c(C)nc3cc(C(=O)O)ccc32)c1	none (no result: tolC growth inh)
COC(=O)CC1SC(=O)NC1=Nc1cccc(C)c1 (stereo unspecified)	none (no result: tolC growth inh)
CCc1ccc(NC(=O)C(=O)NCCN2CCN(C(=O)c3ccco3)CC2)cc1	none (no result: CD11b adhes inh, tolC growth inh, Ecoli WT expand, Mac1 fbg enh)
CC1(C)CC(=O)C2=C(C1)Oc1ncn(Cc3ccco3)c(=N)c1C2c1ccccc1 (stereo unspecified)	none
Cc1snc(S(=O)(=O)/C(C#N)=N/Nc2cccc(C(F)(F)F)c2)c1C#N	CD11b adhes inh 90 (no result: tolC growth inh)
CC(=O)CC(c1ccc([N+](=O)[O-])cc1)c1c(O)c2ccccc2oc1=O (stereo unspecified)	none (no result: tolC growth inh, PTK2B oligo ant)
c1ccc(-c2nnc(N3CCN(c4ccccn4)CC3)c3ccccc23)cc1	none
CCn1c(Oc2ccc(Oc3ncc(Cl)cc3Cl)cc2)nc2c1c(=O)n(C)c(=O)n2C	none (no result: CD11b adhes inh, Ecoli WT expand, PTK2B oligo ant, Mac1 fbg enh)
CC(OC(=O)c1ccccc1NCc1ccco1)C(=O)Nc1ncc(Cl)cc1Cl (stereo unspecified)	tolC growth inh 61
CCCn1c(N2CCN(CC(=O)c3c[nH]c4ccccc34)CC2)nc2c1c(=O)[nH]c(=O)n2C	none
COc1ccc2c(c1)[nH]c1c(N3CCN(Cc4ccc5c(c4)OCO5)CC3)ncnc12	CD11b adhes inh 83
CCOc1ccc(S(=O)(=O)n2cc(-c3ccc(F)cc3)c(N)n2)cc1	none (no result: tolC growth inh)
CCC(=O)Nc1c(C#N)c2nc3ccccc3nc2n1-c1ccc(C)cc1	none (no result: CD11b adhes inh, Ecoli WT expand, PTK2B oligo ant, Mac1 fbg enh)
O=C(/C=C/c1ccc(Cl)cc1)NCCN1CCOCC1	none (no result: CD11b adhes inh, tolC growth inh, Mac1 fbg enh)
O=C(c1ccc2c(c1)OCO2)N1CCN(c2ccc(Cl)cc2)CC1	none
Cc1cccc(N2CCN(C(=O)CCn3c(=O)[nH]c4ccccc4c3=O)CC2)c1C	none
CSCSC1=C(C#N)C(c2ccc(Cl)cc2)C(C(C)=O)=C(C)N1 (stereo unspecified)	tolC growth inh 96 (no result: PTK2B oligo ant)
Cc1ccc(N2C(=O)N(CC(=O)N3CCCc4ccccc43)C(=O)C2C)cc1 (stereo unspecified)	none (no result: CD11b adhes inh, tolC growth inh, Mac1 fbg enh)
CC(C)C1O/C(=N/C(=O)Nc2ccc(Cl)c(Cl)c2)NC1=O (stereo unspecified)	tolC growth inh 98, Ecoli WT expand 53
CSC1=C(C#N)C(c2ccccc2Cl)C(C(C)=O)=C(C)N1 (stereo unspecified)	PTK2B oligo ant -3.1 (no result: CD11b adhes inh, tolC growth inh, Ecoli WT expand, Mac1 fbg enh)
CCCOc1ccccc1Cn1c(=O)oc2ccc(C)cc21	tolC growth inh 73
O=C(CN(Cc1ccccc1F)C(=O)Cn1nnc(-c2cccs2)n1)NC1CCCCC1	none (no result: tolC growth inh)
Cc1ccc(NC(=O)C2c3ccccc3Oc3ccccc32)c(C)c1	none (no result: tolC growth inh, Ecoli WT expand, PTK2B oligo ant)
CCOC(=O)c1ccc(S(=O)(=O)N2CCC(C(=O)O)CC2)cc1	none (no result: tolC growth inh)
Cc1csc(NC(=O)CSc2nsc(SCC(=O)Nc3nc(C)cs3)c2C#N)n1	PTK2B oligo ant -4.4
O=C(Nc1cccc(S(=O)(=O)c2cccc(NC(=O)C3CC3)c2)c1)C1CC1	tolC growth inh 94.0
CC1CN(S(=O)(=O)c2ccc(C(=O)Nc3nnc(-c4ccc5c(c4)CCCC5)o3)cc2)CC(C)O1 (stereo unspecified)	tolC growth inh 96.7 (no result: PTK2B oligo ant)
CCN(CC)S(=O)(=O)c1ccc2c(c1)C(=NO)c1cc(S(=O)(=O)N(CC)CC)ccc1-2	PTK2B oligo ant -3 (no result: CD11b adhes inh, tolC growth inh, Ecoli WT expand, Mac1 fbg enh)
CCCCn1c(=O)n(Cc2cccc(F)c2)c(=O)c2c1ncn2Cc1ccco1	tolC growth inh 65
CC(C)Oc1cccc(-c2nnc(SCC(=O)Nc3ccc4c(c3)OCCO4)n2N)c1	none (no result: CD11b adhes inh, tolC growth inh, Mac1 fbg enh)
Cc1cc(C(=O)NNC(=S)NC(=O)/C=C/c2ccccc2Cl)n[nH]1	CD11b adhes inh 65.4 (no result: tolC growth inh)
CC(C)n1c2ccccc2c2nc3ccccc3nc21	tolC growth inh 100
COc1ccc(-c2n[nH]c(C(F)(F)F)c2-c2cc3ccccc3o2)c(O)c1	tolC growth inh 100.0
CCOC(=O)c1cn(CC)c2cc(N3CCOCC3)c(F)cc2c1=O	tolC growth inh 100.0 (no result: CD11b adhes inh, Mac1 fbg enh)
CC1=C(C#N)c2nc(N)c(C#N)c(C)c2/C1=C\c1ccccc1	tolC growth inh 74 (no result: CD11b adhes inh, Ecoli WT expand, PTK2B oligo ant, Mac1 fbg enh)
N#Cc1c(NC(=O)CSc2n[nH]c(Cc3ccccc3)n2)oc(-c2ccccc2)c1-c1ccccc1	tolC growth inh 63.8
